Experimental data as given in ChEMBL document CHEMBL1212775, “A novel class of meso-tetrakis-porphyrin derivatives exhibits potent activities against hepatitis C virus genotype 1b replicons in vitro” (Antimicrob Agents Chemother, 2010).
pEC50, pIC50, pKd: −log10 of the molar value.

Assays:
Hepatitis C virus [1] = assay: Antiviral activity against Hepatitis C virus genotype 1b Con1 infected in human Huh-luc/neo-ET replicon cells assessed as reduction of replicon luciferase signal after 72 hrs by luciferase reporter assay in presence of 5% fetal bovine serum; assay type: functional, organism-based, Hepacivirus hominis
Method in brief: (§1)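 Huh-luc/neo-ET cells without G418, incubated with serially diluted compounds in medium containing 5%, 10%, 20% or 40% (vol/vol) FBS. Firefly luciferase read after 72 h. EC50 from dose-effect curves. The 0% value is a theoretical EC50 extrapolated from the plot of EC50 versus serum level. Means ± SD of three independent experiments.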

[2] = Cytotoxicity against human Huh-7 cells by luminescence based cell viability assay
CCRF-CEM = assay: Mitochondrial DNA toxicity in human CEM cells; assay type: cell-based
Method in brief: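 CEM cell lysates slot-blotted and hybridized with an mtDNA-specific probe, then reprobed with an Alu probe as internal control. Bands quantified by autoradiography and densitometry.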

Hepatitis C virus [3] = assay: Antiviral activity against Hepatitis C virus genotype 1b Con1 infected in human Huh-luc/neo-ET replicon cells assessed as reduction of replicon luciferase signal after 72 hrs by luciferase reporter assay in presence of 0% fetal bovine serum; assay type: functional, organism-based, Hepacivirus hominis; method in brief: as §1
Hepatitis B virus = assay: Antiviral activity against Hepatitis B virus infected in human 2.2.15 cells assessed as reduction of […] after 72 hrs by southern DNA hybridization method; assay type: functional, organism-based; settings: HepG2 2.2.15, 72 h
Hepatitis C virus [4] = assay: Antiviral activity against Hepatitis C virus genotype 1b Con1 infected in human Huh-luc/neo-ET replicon cells assessed as reduction of replicon luciferase signal after 72 hrs by luciferase reporter assay in presence of 10% fetal bovine serum; assay type: functional, organism-based, Hepacivirus hominis; method in brief: as §1
MT2 = assay: Cytotoxicity against human MT2 cells after 5 days by colorimetry; assay type: cell-based; settings: MT2, 120 h
Method in brief: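 Uninfected MT-2 cells coincubated with compounds for 5 days. Cytotoxicity by colorimetric quantitation.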

Hepatitis C virus [5] = assay: Antiviral activity against Hepatitis C virus genotype 1b Con1 infected in human Huh-luc/neo-ET replicon cells assessed as reduction of replicon luciferase signal after 72 hrs by luciferase reporter assay in presence of 20% fetal bovine serum; assay type: functional, organism-based, Hepacivirus hominis; method in brief: as §1
Hepatitis C virus [6] = assay: Antiviral activity against Hepatitis C virus genotype 1b Con1 infected in human Huh-luc/neo-ET replicon cells assessed as reduction of replicon luciferase signal after 72 hrs by luciferase reporter assay in presence of 40% fetal bovine serum; assay type: functional, organism-based, Hepacivirus hominis; method in brief: as §1
[7] = Cytotoxicity against human HuH7 cells by luminescence based cell viability assay; set-up: species or system Huh-7
Method in brief: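 Exponentially growing Huh-7 cells seeded at 1 × 10^4 per well and incubated with compounds for 3 days. Viability read by CellTiter-Glo luminescence, used for dark compounds that interfere with methylene blue absorbance at 595 nm. CC50 derived.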

[8] = tested on: Human immunodeficiency virus 1; assay: Antiviral activity against Human immunodeficiency virus 1 3B virus infected in human MT2 cells assessed as inhibition of virus-induced cytopathic effect by colorimetry; assay type: functional, organism-based
Method in brief: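 MT-2 cells, 1 × 10^3 per well in triplicate, infected with HIV-1 IIIB at 0.1 TCID50/cell and cultured with compounds. Viral CPE quantified by MTT colorimetry after 5 days to estimate EC50.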

Cytochrome c = Cytochrome c (Homo sapiens, UniProt P99999); assay: Binding affinity to Cytochrome C
Hepatitis C virus [9] = assay: Antiviral activity against Hepatitis C virus genotype 1b Con1 infected in human Huh-luc/neo-ET replicon cells assessed as reduction of replicon luciferase signal after 72 hrs by luciferase reporter assay; assay type: functional, organism-based, Hepacivirus hominis
Method in brief: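 Replicon cells grown without G418, seeded at 5 × 10^3 per well, treated next day in duplicate with serial dilutions (DMSO control) at 37°C for 72 h. After a PBS wash, cells lysed in ice-cold passive lysis reagent and firefly luciferase RLU read as percent of compound-free control. EC50 by nonlinear regression of the dose-effect curve.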

Hepatitis C virus [10] = assay: Antiviral activity against Hepatitis C virus genotype 2a JFH1 infected in human YSGR-JFH replicon cells assessed as inhibition of virus RNA level after 72 hrs by quantitative RT-PCR; assay type: functional, organism-based, Hepacivirus hominis; settings: subtype 2a JFH1, 72 h
Method in brief: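 YSGR-JFH genotype 2a subgenomic replicon cells (maintained with 400 μg/ml G418), 1 × 10^5 per well, incubated with DMSO, serially varied compound, or IFN-α-2a for 72 h. HCV RNA by qRT-PCR normalized to β-actin, as percent of mock-treated control. Mean ± SD of three independent experiments.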

Sequence of Cytochrome c (P99999 whole entry): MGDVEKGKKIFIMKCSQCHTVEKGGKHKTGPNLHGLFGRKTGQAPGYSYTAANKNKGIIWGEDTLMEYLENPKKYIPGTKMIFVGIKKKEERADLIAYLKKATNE

pEC50 (Hepatitis C virus [1]) | pEC50 (Hepatitis C virus [3]) | pEC50 (Hepatitis B virus) | pEC50 (Hepatitis C virus [4]) | pEC50 (Hepatitis C virus [5]) | pEC50 (Hepatitis C virus [6]) | pEC50 [8] | pKd (Cytochrome c) | pEC50 (Hepatitis C virus [9]) | pEC50 (Hepatitis C virus [10]) | Structure (SMILES) | CC50 [2] | pIC50 (CCRF-CEM) | CC50 (MT2) | CC50 [7]
6.20 | 6.42 | < 5.00 | 6.06 | 5.92 | 5.83 | < 4.60 | 4.77 | 6.06 |  | O=C(O)c1ccc(-c2ccc(-c3c4nc(c(-c5ccc(-c6ccc(C(=O)O)cc6)cc5)c5ccc([nH]5)c(-c5ccc(-c6ccc(C(=O)O)cc6)cc5)c5ccc([nH]5)c(-c5ccc(-c6ccc(C(=O)O)cc6)cc5)c5nc3C=C5)C=C4)cc2)cc1 | 18.6 µM | 5.22 | 25 µM | 32.2 µM
 |  | < 5.00 |  |  |  | 5.98 |  | < 4.90 |  | O=C(O)CNC(=O)c1cc(C(=O)NCC(=O)O)cc(-c2ccc(-c3c4nc(c(-c5ccc(-c6cc(C(=O)NCC(=O)O)cc(C(=O)NCC(=O)O)c6)cc5)c5ccc([nH]5)c(-c5ccc(-c6cc(C(=O)NCC(=O)O)cc(C(=O)NCC(=O)O)c6)cc5)c5nc(c(-c6ccc(-c7cc(C(=O)NCC(=O)O)cc(C(=O)NCC(=O)O)c7)cc6)c6ccc3[nH]6)C=C5)C=C4)cc2)c1 | > 50 µM | 4.90 | 15 µM | 12.5 µM
 |  |  |  |  |  | < 4.00 |  | 4.87 |  | O=C(O)c1cc(C(=O)O)cc(-c2c3nc(c(-c4cc(C(=O)O)cc(C(=O)O)c4)c4ccc([nH]4)c(-c4cc(C(=O)O)cc(C(=O)O)c4)c4nc(c(-c5cc(C(=O)O)cc(C(=O)O)c5)c5ccc2[nH]5)C=C4)C=C3)c1 | > 50 µM | 4.60 | > 50 µM | > 50 µM
 |  | < 4.70 |  |  |  | 5.82 |  | 6.83 |  | O=C(O)CNC(=O)c1ccc(-c2ccc(-c3c4nc(c(-c5ccc(-c6ccc(C(=O)NCC(=O)O)cc6)cc5)c5ccc([nH]5)c(-c5ccc(-c6ccc(C(=O)NCC(=O)O)cc6)cc5)c5nc(c(-c6ccc(-c7ccc(C(=O)NCC(=O)O)cc7)cc6)c6ccc3[nH]6)C=C5)C=C4)cc2)cc1 | > 50 µM | < 4.30 | 13 µM | > 50 µM
 |  | < 5.00 |  |  |  | < 4.60 |  | 5.74 |  | O=C(O)CNC(=O)c1ccc(-c2c3nc(c(-c4ccc(C(=O)NCC(=O)O)cc4)c4ccc([nH]4)c(-c4ccc(C(=O)NCC(=O)O)cc4)c4nc(c(-c5ccc(C(=O)NCC(=O)O)cc5)c5ccc2[nH]5)C=C4)C=C3)cc1 | 27 µM | 4.82 | 3.2 µM | > 50 µM

The next lines start with the compound.

Structure (SMILES) | pEC50 (Hepatitis C virus [1]) | pEC50 (Hepatitis C virus [3]) | pEC50 (Hepatitis B virus) | pEC50 (Hepatitis C virus [4]) | pEC50 (Hepatitis C virus [5]) | pEC50 (Hepatitis C virus [6]) | pEC50 [8] | pKd (Cytochrome c) | pEC50 (Hepatitis C virus [9]) | pEC50 (Hepatitis C virus [10]) | CC50 [2] | pIC50 (CCRF-CEM) | CC50 (MT2) | CC50 [7]
COC(=O)[C@H](CC(=O)O)NC(=O)c1cc(C(=O)N[C@@H](CC(=O)O)C(=O)OC)cc(-c2ccc(-c3c4nc(c(-c5ccc(-c6cc(C(=O)N[C@@H](CC(=O)O)C(=O)OC)cc(C(=O)N[C@@H](CC(=O)O)C(=O)OC)c6)cc5)c5ccc([nH]5)c(-c5ccc(-c6cc(C(=O)N[C@@H](CC(=O)O)C(=O)OC)cc(C(=O)N[C@@H](CC(=O)O)C(=O)OC)c6)cc5)c5nc(c(-c6ccc(-c7cc(C(=O)N[C@@H](CC(=O)O)C(=O)OC)cc(C(=O)N[C@@H](CC(=O)O)C(=O)OC)c7)cc6)c6ccc3[nH]6)C=C5)C=C4)cc2)c1 |  |  | < 5.00 |  |  |  | 5.39 | 5.77 | 5.60 |  |  | 5.00 | > 25 µM | 12.5 µM
O=C(O)c1ccc(-c2c3nc(c(-c4ccc(C(=O)O)cc4)c4ccc([nH]4)c(-c4ccc(C(=O)O)cc4)c4ccc([nH]4)c(-c4ccc(C(=O)O)cc4)c4nc2C=C4)C=C3)cc1 | 6.91 | 7.32 | < 5.00 | 6.61 | 6.29 | 6.02 | < 4.60 | 6.02 | 6.61 | 5.72 | > 50 µM | < 4.30 | > 25 µM | > 50 µM
O=C(O)c1cccc(-c2ccc(-c3c4nc(c(-c5ccc(-c6cccc(C(=O)O)c6)cc5)c5ccc([nH]5)c(-c5ccc(-c6cccc(C(=O)O)c6)cc5)c5nc(c(-c6ccc(-c7cccc(C(=O)O)c7)cc6)c6ccc3[nH]6)C=C5)C=C4)cc2)c1 |  |  | < 4.70 |  |  |  | < 4.60 |  | 6.12 |  | 42.3 µM | 4.66 | > 25 µM | 13 µM
